From ChEMBL document CHEMBL1149590, “Synthesis and evaluation of homo-bivalent GnRHR ligands” (Bioorg Med Chem, 2007)

Columns and labels:
[1] = target: T1, Gonadotropin-releasing hormone receptor (Homo sapiens) (UniProt P30968); experiment: Displacement of [125I]triptorelin from human GnRHR expressed in CHO cells at 1 uM; type: cell-based
T1 sequence (whole entry): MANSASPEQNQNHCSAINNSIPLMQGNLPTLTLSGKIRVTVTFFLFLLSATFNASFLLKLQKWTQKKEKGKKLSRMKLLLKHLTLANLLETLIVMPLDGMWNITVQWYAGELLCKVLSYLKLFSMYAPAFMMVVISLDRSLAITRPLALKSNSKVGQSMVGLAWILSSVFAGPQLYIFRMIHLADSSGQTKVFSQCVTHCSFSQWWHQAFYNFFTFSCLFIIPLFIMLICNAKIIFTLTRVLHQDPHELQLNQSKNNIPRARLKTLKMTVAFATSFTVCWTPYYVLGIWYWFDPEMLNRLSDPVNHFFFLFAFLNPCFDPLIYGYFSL
In short: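 Single-point displacement at 1 μM test compound. CHO membranes bearing wild-type human GnRHR (20 µg protein) incubated 45 min at 22 °C with [125I]triptorelin (30,000 cpm) in Tris-HCl pH 7.4 containing MgCl2 and BSA. Nonspecific binding taken with 1 µM ganirelix, total binding with buffer. Bound radioligand recovered by filtration and gamma-counted; percent displacement reported.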

[2] = target: T2, Gonadotropin-releasing hormone receptor (Homo sapiens, UniProt P30968); experiment: Antagonist activity at human GnRHR expressed in CHO cells after 30 mins by luciferase reporter gene assay; type: functional, cell-based
T2 sequence (P30968 whole entry): T1 sequence (whole entry)

[3] = target: T2, Gonadotropin-releasing hormone receptor; experiment: Displacement of [125I]triptorelin from human GnRHR expressed in CHO cells; type: cell-based
In short: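 Membranes from CHO cells expressing wild-type human GnRHR (20 µg protein) incubated with [125I]triptorelin (30,000 cpm) and five competitor concentrations in 50 mM Tris-HCl pH 7.4, 2 mM MgCl2, 0.1% BSA, 45 min at 22 °C. Nonspecific binding defined with 1 µM ganirelix. Filtration, gamma counting. Ki from IC50 via Cheng-Prusoff (Kd 1.1 nM); at least three experiments in duplicate.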

| Activity [1] [%] | IC50 [2] [nM] | Ki [3] [nM] | SMILES |
| --- | --- | --- | --- |
| 85 | 3630 |  | CCOC(=O)c1cn(Cc2c(F)cccc2F)c2nc(-c3ccc(NC(=O)NCc4cn(CCOCCN=[N+]=[N-])nn4)cc3)c(CN(C)Cc3ccccc3)n2c1=O |
| 78 | 832 |  | CCNC(=O)Nc1ccc(-c2nc3n(Cc4c(F)cccc4F)cc(C(=O)OCC)c(=O)n3c2CN(CC(=O)NCc2cn(CCOCCOCCOCCOCCN=[N+]=[N-])nn2)Cc2ccccc2)cc1 |
| 83 | 468 |  | CCNC(=O)Nc1ccc(-c2nc3n(Cc4c(F)cccc4F)cc(C(=O)OCC)c(=O)n3c2CN(CC(=O)NCc2cn(CCOCCOCCN=[N+]=[N-])nn2)Cc2ccccc2)cc1 |
| 88 | 3160 |  | CCOC(=O)c1cn(Cc2c(F)cccc2F)c2nc(-c3ccc(NC(=O)NCc4cn(CCOCCn5cc(CNC(=O)Nc6ccc(-c7nc8n(Cc9c(F)cccc9F)cc(C(=O)OCC)c(=O)n8c7CN(C)Cc7ccccc7)cc6)nn5)nn4)cc3)c(CN(C)Cc3ccccc3)n2c1=O |
| 78 | > 10000 |  | CCNC(=O)Nc1ccc(-c2nc3n(Cc4c(F)cccc4F)cc(C(=O)NCc4cn(CCN=[N+]=[N-])nn4)c(=O)n3c2CN(C)Cc2ccccc2)cc1 |
| 69 | > 10000 |  | CCNC(=O)Nc1ccc(-c2nc3n(Cc4c(F)cccc4F)cc(C(=O)NCc4cn(CCOCCOCCOCCN=[N+]=[N-])nn4)c(=O)n3c2CN(C)Cc2ccccc2)cc1 |
| 71 | 1320 | 69.2 | CCNC(=O)Nc1ccc(-c2nc3n(Cc4c(F)cccc4F)cc(C(=O)OCC)c(=O)n3c2CN(CC(=O)NCc2cn(CCOCCOCCOCCn3cc(CNC(=O)CN(Cc4ccccc4)Cc4c(-c5ccc(NC(=O)NCC)cc5)nc5n(Cc6c(F)cccc6F)cc(C(=O)OCC)c(=O)n45)nn3)nn2)Cc2ccccc2)cc1 |
| 90 | 676 |  | CCOC(=O)c1cn(Cc2c(F)cccc2F)c2nc(-c3ccc(NC(=O)NCc4cn(CCOCCOCCOCCOCCN=[N+]=[N-])nn4)cc3)c(CN(C)Cc3ccccc3)n2c1=O |
| 65 | 1910 |  | CCNC(=O)Nc1ccc(-c2nc3n(Cc4c(F)cccc4F)cc(C(=O)OCC)c(=O)n3c2CN(CC(=O)NCc2cn(CCn3cc(CNC(=O)CN(Cc4ccccc4)Cc4c(-c5ccc(NC(=O)NCC)cc5)nc5n(Cc6c(F)cccc6F)cc(C(=O)OCC)c(=O)n45)nn3)nn2)Cc2ccccc2)cc1 |
| 89 | 1350 |  | CCOC(=O)c1cn(Cc2c(F)cccc2F)c2nc(-c3ccc(NC(=O)NCc4cn(CCOCCOCCOCCOCCn5cc(CNC(=O)Nc6ccc(-c7nc8n(Cc9c(F)cccc9F)cc(C(=O)OCC)c(=O)n8c7CN(C)Cc7ccccc7)cc6)nn5)nn4)cc3)c(CN(C)Cc3ccccc3)n2c1=O |
| 84 | 3020 |  | CCOC(=O)c1cn(Cc2c(F)cccc2F)c2nc(-c3ccc(NC(=O)NCc4cn(CCOCCOCCOCCN=[N+]=[N-])nn4)cc3)c(CN(C)Cc3ccccc3)n2c1=O |
| 94 | 955 | 23.4 | CCOC(=O)c1cn(Cc2c(F)cccc2F)c2nc(-c3ccc(NC(=O)NCc4cn(CCOCCOCCn5cc(CNC(=O)Nc6ccc(-c7nc8n(Cc9c(F)cccc9F)cc(C(=O)OCC)c(=O)n8c7CN(C)Cc7ccccc7)cc6)nn5)nn4)cc3)c(CN(C)Cc3ccccc3)n2c1=O |
| 81 | > 10000 |  | CCNC(=O)Nc1ccc(-c2nc3n(Cc4c(F)cccc4F)cc(C(=O)NCc4cn(CCOCCOCCN=[N+]=[N-])nn4)c(=O)n3c2CN(C)Cc2ccccc2)cc1 |
| 68 | 1910 |  | CCOC(=O)c1cn(Cc2c(F)cccc2F)c2nc(-c3ccc(NC(=O)NCc4cn(CCn5cc(CNC(=O)Nc6ccc(-c7nc8n(Cc9c(F)cccc9F)cc(C(=O)OCC)c(=O)n8c7CN(C)Cc7ccccc7)cc6)nn5)nn4)cc3)c(CN(C)Cc3ccccc3)n2c1=O |
| 86 | > 10000 |  | CCNC(=O)Nc1ccc(-c2nc3n(Cc4c(F)cccc4F)cc(C(=O)NCc4cn(CCOCCOCCOCCn5cc(CNC(=O)c6cn(Cc7c(F)cccc7F)c7nc(-c8ccc(NC(=O)NCC)cc8)c(CN(C)Cc8ccccc8)n7c6=O)nn5)nn4)c(=O)n3c2CN(C)Cc2ccccc2)cc1 |
| 84 | 832 | 58.9 | CCNC(=O)Nc1ccc(-c2nc3n(Cc4c(F)cccc4F)cc(C(=O)OCC)c(=O)n3c2CN(CC(=O)NCc2cn(CCOCCOCCn3cc(CNC(=O)CN(Cc4ccccc4)Cc4c(-c5ccc(NC(=O)NCC)cc5)nc5n(Cc6c(F)cccc6F)cc(C(=O)OCC)c(=O)n45)nn3)nn2)Cc2ccccc2)cc1 |
| 76 | 724 |  | CCNC(=O)Nc1ccc(-c2nc3n(Cc4c(F)cccc4F)cc(C(=O)OCC)c(=O)n3c2CN(CC(=O)NCc2cn(CCOCCOCCOCCN=[N+]=[N-])nn2)Cc2ccccc2)cc1 |

| Activity [1] [%] | IC50 [2] [nM] | Ki [3] [nM] | SMILES |
| --- | --- | --- | --- |
| 68 | > 10000 |  | CCNC(=O)Nc1ccc(-c2nc3n(Cc4c(F)cccc4F)cc(C(=O)NCc4cn(CCOCCN=[N+]=[N-])nn4)c(=O)n3c2CN(C)Cc2ccccc2)cc1 |
| 64 | > 10000 |  | CCNC(=O)Nc1ccc(-c2nc3n(Cc4c(F)cccc4F)cc(C(=O)NCc4cn(CCOCCn5cc(CNC(=O)c6cn(Cc7c(F)cccc7F)c7nc(-c8ccc(NC(=O)NCC)cc8)c(CN(C)Cc8ccccc8)n7c6=O)nn5)nn4)c(=O)n3c2CN(C)Cc2ccccc2)cc1 |
| 85 | 7080 | 162 | C#CCNC(=O)c1cn(Cc2c(F)cccc2F)c2nc(-c3ccc(NC(=O)NCC)cc3)c(CN(C)Cc3ccccc3)n2c1=O |
| 70 | > 10000 |  | CCNC(=O)Nc1ccc(-c2nc3n(Cc4c(F)cccc4F)cc(C(=O)NCc4cn(CCOCCOCCOCCOCCN=[N+]=[N-])nn4)c(=O)n3c2CN(C)Cc2ccccc2)cc1 |
| 74 | 724 |  | CCNC(=O)Nc1ccc(-c2nc3n(Cc4c(F)cccc4F)cc(C(=O)OCC)c(=O)n3c2CN(CC(=O)NCc2cn(CCN=[N+]=[N-])nn2)Cc2ccccc2)cc1 |
| 76 | 2570 |  | CCOC(=O)c1cn(Cc2c(F)cccc2F)c2nc(-c3ccc(NC(=O)NCc4cn(CCN=[N+]=[N-])nn4)cc3)c(CN(C)Cc3ccccc3)n2c1=O |
| 26 | > 10000 |  | CCNC(=O)Nc1ccc(-c2nc3n(Cc4c(F)cccc4F)cc(C(=O)NCc4cn(CCn5cc(CNC(=O)c6cn(Cc7c(F)cccc7F)c7nc(-c8ccc(NC(=O)NCC)cc8)c(CN(C)Cc8ccccc8)n7c6=O)nn5)nn4)c(=O)n3c2CN(C)Cc2ccccc2)cc1 |
| 71 | 1550 |  | CCNC(=O)Nc1ccc(-c2nc3n(Cc4c(F)cccc4F)cc(C(=O)OCC)c(=O)n3c2CN(CC(=O)NCc2cn(CCOCCn3cc(CNC(=O)CN(Cc4ccccc4)Cc4c(-c5ccc(NC(=O)NCC)cc5)nc5n(Cc6c(F)cccc6F)cc(C(=O)OCC)c(=O)n45)nn3)nn2)Cc2ccccc2)cc1 |
| 98 | 676 | 1.35 | C#CCNC(=O)Nc1ccc(-c2nc3n(Cc4c(F)cccc4F)cc(C(=O)OCC)c(=O)n3c2CN(C)Cc2ccccc2)cc1 |
| 85 | > 10000 |  | CCNC(=O)Nc1ccc(-c2nc3n(Cc4c(F)cccc4F)cc(C(=O)NCc4cn(CCOCCOCCOCCOCCn5cc(CNC(=O)c6cn(Cc7c(F)cccc7F)c7nc(-c8ccc(NC(=O)NCC)cc8)c(CN(C)Cc8ccccc8)n7c6=O)nn5)nn4)c(=O)n3c2CN(C)Cc2ccccc2)cc1 |
| 66 | 525 |  | CCNC(=O)Nc1ccc(-c2nc3n(Cc4c(F)cccc4F)cc(C(=O)OCC)c(=O)n3c2CN(CC(=O)NCc2cn(CCOCCN=[N+]=[N-])nn2)Cc2ccccc2)cc1 |
| 89 | 309 | 195 | CCNC(=O)Nc1ccc(-c2nc3n(Cc4c(F)cccc4F)cc(C(=O)OCC)c(=O)n3c2CN(CC(=O)NCc2cn(CCOCCOCCOCCOCCn3cc(CNC(=O)CN(Cc4ccccc4)Cc4c(-c5ccc(NC(=O)NCC)cc5)nc5n(Cc6c(F)cccc6F)cc(C(=O)OCC)c(=O)n45)nn3)nn2)Cc2ccccc2)cc1 |
| 99 | 70.8 | 4.79 | CCNC(=O)Nc1ccc(-c2nc3n(Cc4c(F)cccc4F)cc(C(=O)OCC)c(=O)n3c2CN(C)Cc2ccccc2)cc1 |
| 90 | 355 | 29.5 | CCOC(=O)c1cn(Cc2c(F)cccc2F)c2nc(-c3ccc(NC(=O)NCc4cn(CCOCCOCCOCCn5cc(CNC(=O)Nc6ccc(-c7nc8n(Cc9c(F)cccc9F)cc(C(=O)OCC)c(=O)n8c7CN(C)Cc7ccccc7)cc6)nn5)nn4)cc3)c(CN(C)Cc3ccccc3)n2c1=O |
| 84 | 2400 |  | CCOC(=O)c1cn(Cc2c(F)cccc2F)c2nc(-c3ccc(NC(=O)NCc4cn(CCOCCOCCN=[N+]=[N-])nn4)cc3)c(CN(C)Cc3ccccc3)n2c1=O |
| 98 | 1000 | 5.25 | C#CCNC(=O)CN(Cc1ccccc1)Cc1c(-c2ccc(NC(=O)NCC)cc2)nc2n(Cc3c(F)cccc3F)cc(C(=O)OCC)c(=O)n12 |
